Data published in ChEMBL document CHEMBL1127500, “Structure-activity studies of benzimidazole-based DNA-cleaving agents. Comparison of benzimidazole, pyrrolobenzimidazole, and tetrahydropyridobenzimidazole analogues” (1994).

Tests used:
Assay type in all cases: functional
[1] = system: LOX IMVI; assay: Antitumor activity against LOX IMV cell line; conditions: Homo sapiens, read-out: Log LC50 (the source's name) (converted)
In short: (§1)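 Drugs were screened against a panel of up to 60 human cancer cell lines. The end-point was LC50, the drug concentration lethal to 50% of the cancer cells. Values were expressed as log LC50 and plotted as mean graphs centred on the log of the panel-mean LC50. Bars to the right mark lines with lower log LC50 than the mean.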

[2] = system: Malme-3M; assay: Antitumor activity against MALME-3M cell line; conditions: Homo sapiens; in short: as §1
[3] = system: SK-MEL-5; assay: Antitumor activity against SK-MEL-5 cell line; conditions: Homo sapiens
In short: (§2)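 Screened against a panel of up to 60 human cancer cell lines. Read-out is LC50, the drug concentration lethal to 50% of the cells, expressed as log LC50. The mean log LC50 across the screened lines is the centre line of the mean graph. Each line's deviation from that mean is shown as a bar.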

[4] = Mean log10 LC50 was determined; in short: as §2
[5] = system: A549; assay: Antitumor activity against A549/ATCC cell line; conditions: Homo sapiens; in short: as §1
[6] = system: CCRF-CEM; assay: Antitumor activity against CCRF-CEM leukemia cell line; conditions: Homo sapiens, read-out: Log LC50 (the source's name) (converted); in short: as §1
[7] = system: DMS-114; assay: Antitumor activity against DMS 114 cell line; conditions: Homo sapiens; in short: as §1
[8] = system: EKVX; assay: Antitumor activity against EKVX cell line; conditions: Homo sapiens; in short: as §1
[9] = system: HCT-15; assay: Antitumor activity against HCT-15 cell line; conditions: Homo sapiens, read-out: Log LC50 (the source's name) (converted); in short: as §1
[10] = system: HOP-62; assay: Antitumor activity against HOP-62 cell line; conditions: Homo sapiens; in short: as §1
[11] = system: HOP-18; assay: Antitumor activity against HOP-18 cell line; conditions: Homo sapiens, read-out: Log LC50 (the source's name) (converted); in short: as §1
[12] = system: HOP-92; assay: Antitumor activity against HOP-92 cell line; conditions: Homo sapiens, read-out: Log LC50 (the source's name) (converted); in short: as §1
[13] = system: HT-29; assay: Antitumor activity against HT 29 cell line; conditions: Homo sapiens, read-out: Log LC50 (the source's name) (converted); in short: as §1
[14] = system: K562; assay: Antitumor activity against K-562 leukemia cell line; conditions: Homo sapiens, read-out: Log LC50 (the source's name) (converted); in short: as §1
[15] = system: KM12; assay: Antitumor activity against KM 12 cell line; conditions: Homo sapiens, read-out: Log LC50 (the source's name) (converted); in short: as §1
[16] = system: KM-20L2; assay: Antitumor activity against KM 20L2 cell line; conditions: Homo sapiens; in short: as §1
[17] = system: IGROV-1; assay: Antitumor activity against IGROVI cell line; conditions: Homo sapiens; in short: as §1
[18] = system: LXFL 529; assay: Antitumor activity against […] cell line; conditions: Homo sapiens; in short: as §1
[19] = system: M14; assay: Antitumor activity against M 14 cell line; conditions: Homo sapiens; in short: as §1
[20] = system: M19-MEL; assay: Antitumor activity against M 19-MEL cell line; conditions: Homo sapiens; in short: as §1
[21] = system: LOX IMVI; assay: Antitumor activity against LOX IMVI cell line; conditions: Homo sapiens; in short: as §1
[22] = system: MOLT-4; assay: Antitumor activity against MOLT-4 leukemia cell line; conditions: Homo sapiens; in short: as §1
[23] = system: NCI-H522; assay: Antitumor activity against NCI-H522 cell line; conditions: Homo sapiens; in short: as §1
[24] = system: NCI-H226; assay: Antitumor activity against NCI-H226 cell line; conditions: Homo sapiens; in short: as §1
[25] = system: OVCAR-8; assay: Antitumor activity against OVCAR-8 cell line; conditions: Homo sapiens, read-out: Log LC50 (the source's name) (converted); in short: as §1
[26] = system: OVCAR-3; assay: Antitumor activity against OVCAR-3 cell line; conditions: Homo sapiens; in short: as §1
[27] = system: NCI-H322M; assay: Antitumor activity against NCI-H322M cell line; conditions: Homo sapiens, read-out: Log LC50 (the source's name) (converted); in short: as §1
[28] = system: OVCAR-5; assay: Antitumor activity against OVCAR-5 cell line; conditions: Homo sapiens; in short: as §1
[29] = system: RPMI-8226; assay: Antitumor activity against RPMI-8226 leukemia cell line; conditions: Homo sapiens, read-out: Log LC50 (the source's name) (converted); in short: as §1
[30] = system: CAKI-1; assay: Antitumor activity against Renal cancer CAKI-1 cell line; conditions: Homo sapiens, read-out: Log LC50 (the source's name) (converted); in short: as §1
[31] = system: 786-0; assay: Antitumor activity against Renal cancer 786-O cell line; conditions: Homo sapiens; in short: as §1
[32] = system: ACHN; assay: Antitumor activity against Renal cancer ACHN cell line; conditions: Homo sapiens, read-out: Log LC50 (the source's name) (converted); in short: as §1
[33] = system: SN12C; assay: Antitumor activity against Renal cancer SN 12C cell line; conditions: Homo sapiens; in short: as §1
[34] = system: TK-10; assay: Antitumor activity against Renal cancer TK-10 cell line; conditions: Homo sapiens; in short: as §1
[35] = system: UO-31; assay: Antitumor activity against Renal cancer UO-31 cell line; conditions: Homo sapiens; in short: as §1
[36] = system: SK-MEL-2; assay: Antitumor activity against SK-MEL-2 cell line; conditions: Homo sapiens, read-out: Log LC50 (the source's name) (converted); in short: as §1
[37] = system: SF-539; assay: Antitumor activity against SF-539 cell line; conditions: Homo sapiens; in short: as §1
[38] = system: SNB-19; assay: Antitumor activity against SNB-19 cell line; conditions: Homo sapiens; in short: as §2
[39] = system: SNB-; assay: Antitumor activity against SNB-71 cell line; conditions: Homo sapiens, read-out: Log LC50 (the source's name) (converted); in short: as §2
[40] = system: SF-295; assay: Antitumor activity against SF-295 cell line; conditions: Homo sapiens, read-out: Log LC50 (the source's name) (converted); in short: as §1
[41] = system: SW-620; assay: Antitumor activity against SW-620 cell line; conditions: Homo sapiens; in short: as §2
[42] = system: SNB-75; assay: Antitumor activity against SNB-75 cell line; conditions: Homo sapiens; in short: as §2
[43] = system: SK-OV-3; assay: Antitumor activity against SK-OV-3 cell line; conditions: Homo sapiens, read-out: Log LC50 (the source's name) (converted); in short: as §2
[44] = system: SK-MEL-28; assay: Antitumor activity against SK-MEL-28 cell line; conditions: Homo sapiens; in short: as §2
[45] = system: UACC-257; assay: Antitumor activity against UACC-257 cell line; conditions: Homo sapiens; in short: as §2
[46] = system: U-251; assay: Antitumor activity against U251 cell line; conditions: Homo sapiens; in short: as §2
[47] = system: DLD-1; assay: Antitumor activity against DLD-1 cell line; conditions: Homo sapiens; in short: as §1
[48] = system: HCC 2998; assay: Antitumor activity against HCC2998 cell line; conditions: Homo sapiens, read-out: Log LC50 (the source's name) (converted); in short: as §1
[49] = system: SF-268; assay: Antitumor activity against SF-268 cell line; conditions: Homo sapiens; in short: as §1
[50] = system: XF498; assay: Antitumor activity against XF 498 cell line; conditions: Homo sapiens, read-out: Log LC50 (the source's name) (converted); in short: as §2
[51] = system: RXF 393; assay: Antitumor activity against Renal cancer RXF-393 cell line; conditions: Homo sapiens; in short: as §1
[52] = system: OVCAR-4; assay: Antitumor activity against OVCAR-4 cell line; conditions: Homo sapiens; in short: as §1

## CC(=O)OC1CCn2c1nc1c2C(=O)C(C)=C(N2CC2)C1=O (stereo not given)
[1]
  CC50: < 10 nM
[2]
  LC50: 55 nM
[3]
  LC50: < 10 nM
[4]
  Mean log LC50: -6.61

## CC(=O)OC1CCn2c1nc1c2C(=O)C(N2CC2)=C(C)C1=O (stereo not given)
[5]
  LC50: 7760 nM
[6]
  CC50: > 100000 nM
[7]
  LC50: > 100000 nM
[8]
  LC50: 832 nM
[9]
  CC50: 3090 nM
[10]
  LC50: 219 nM
[11]
  CC50: 3160 nM
[12]
  CC50: 11200 nM
[13]
  CC50: 5370 nM
[14]
  CC50: > 100000 nM
[15]
  CC50: 1070 nM
[16]
  LC50 (concentration lethal to 50% of cells): 4370 nM
[17]
  LC50: 8130 nM
[18]
  LC50: 525 nM
[19]
  LC50: 324 nM
[20]
  LC50: > 100000 nM
[21]
  LC50: 66.1 nM
[22]
  LC50: > 100000 nM
[2]
  LC50: 589 nM
[23]
  LC50: 100 nM
[24]
  LC50: 955 nM
[25]
  CC50: 1000 nM
[26]
  LC50: 3390 nM
[27]
  CC50: 2690 nM
[28]
  LC50: 3390 nM
[29]
  CC50: > 100000 nM
[30]
  CC50: 6460 nM
[31]
  LC50: 347 nM
[32]
  CC50: 2340 nM
[33]
  LC50: 617 nM
[34]
  LC50: 2880 nM
[35]
  LC50 (concentration lethal to 50% of cancer cells): 145 nM
[36]
  CC50: 479 nM
[37]
  LC50 (concentration lethal to 50% of cells): 631 nM
[38]
  LC50: 2570 nM
[39]
  CC50: 6460 nM
[40]
  CC50: 2000 nM
[41]
  LC50: 4270 nM
[3]
  LC50: 224 nM
[42]
  LC50: 603 nM
[43]
  CC50: 2950 nM
[44]
  LC50: 603 nM
[45]
  LC50: 2040 nM
[46]
  LC50: 3090 nM
[4]
  Mean log LC50: -5.68
[47]
  LC50: 53700 nM
[48]
  CC50: 372 nM
[49]
  LC50: 5620 nM
[50]
  CC50: 126 nM
[51]
  LC50: 51.3 nM
[52]
  LC50: 380 nM
